In experiment [1] the target is Angiopoietin-1 receptor (Homo sapiens) (UniProt Q02763). The experiment is described as follows: Inhibition of human TIE2 at 10 uM using poly[Glu:Tyr] (4:1) as substrate by [gamma-33P]-ATP assay relative to control. In short, it runs like this:
(§1)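 Kinase-panel profiling (50 oncogenic kinases) run by an outside contract service. The test compound was tested at a single concentration of 10 μM. Percent inhibition was calculated as 100 minus % remaining activity.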

The target of experiment [2] is Serine/threonine-protein kinase Chk1 (Homo sapiens) (UniProt O14757). Nature of the experiment: Inhibition of human CHK1 at 10 uM using KKKVSRSGLYRSPSMPENLNRPR as substrate by [gamma-33P]-ATP assay relative to control. The procedure, abridged:
(§2)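 Commercial kinase panel screen at a single concentration of 10 μM. % inhibition was calculated as 100 minus % activity.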

The target in experiment [3] is Homeodomain-interacting protein kinase 1 (Homo sapiens) (UniProt Q86Z02). Nature of the experiment: Inhibition of human HIPK1 at 10 uM using MBP as substrate by [gamma-33P]-ATP assay relative to control. In short, it runs like this:
as §2

Experiment [4] has as its target Aurora kinase A (Homo sapiens) (UniProt O14965). Nature of the experiment: Inhibition of human AuroraA at 10 uM using [H-LRRASLG] as substrate by [gamma-33P]-ATP assay relative to control. The procedure, abridged:
as §2

Experiment [5] concerns the target Ephrin type-A receptor 1 (Homo sapiens) (UniProt P21709). Nature of the experiment: Inhibition of human EPHA1 at 10 uM using poly[Glu:Tyr] (4:1) as substrate by [gamma-33P]-ATP assay relative to control. The procedure, abridged:
as §2

For experiment [6], the target named is Activated CDC42 kinase 1 (Homo sapiens) (UniProt Q07912). The experiment is described as follows: Inhibition of human ACK1 at 10 uM using EAIYAAPFAKKK as substrate by [gamma-33P]-ATP assay relative to control. In short, it runs like this: as §2
The subject of another experiment is OVCAR-3. Nature of the experiment: Antiproliferative activity against human OVCAR3 cells after 2 days by spectrophotometric analysis. The format is functional. The settings on record: OVCAR-3, 48 h. In short, it runs like this:
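Cells from ATCC were kept in RPMI 1640 with 5% FBS. They were exposed to graded concentrations in DMSO/RPMI for 48 h at 37 C under 5% CO2, then fixed with 50% trichloroacetic acid. Cellular protein was read at 540 nm at time zero and at 48 h, with and without compound. TGI (100% growth inhibition) was taken from the concentration-response curve.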

For experiment [7], the target named is Tyrosine-protein kinase ABL1 (Homo sapiens) (UniProt P00519). The experiment is described as follows: Inhibition of human ABL1 at 10 uM using EAIYAAPFAKKK as substrate by [gamma-33P]-ATP assay relative to control. The procedure, abridged:
as §2

The subject of a further experiment is HepG2. The experiment is described as follows: Antiproliferative activity against human HepG2 cells after 2 days by spectrophotometric analysis. It counts as functional. The settings on record: HepG2, 48 h.
Experiment [8] concerns the target Tyrosine-protein kinase receptor TYRO3 (Homo sapiens, UniProt Q06418). The experiment is described as follows: Inhibition of human TYRO3 using poly[Glu:Tyr] (4:1) as substrate by [gamma-33P]-ATP assay.
In experiment [9] the target is Tyrosine-protein kinase Mer (Homo sapiens) (UniProt Q12866). Nature of the experiment: Inhibition of human MER at 10 uM using poly[Glu:Tyr] (4:1) as substrate by [gamma-33P]-ATP assay relative to control. The procedure, abridged: as §2
For experiment [10], the target named is ALK tyrosine kinase receptor (Homo sapiens) (UniProt Q9UM73). The experiment is described as follows: Inhibition of human ALK at 10 uM using poly[Glu:Tyr] (4:1) as substrate by [gamma-33P]-ATP assay relative to control. The procedure, abridged:
as §2

Experiment [11] deals with Serine/threonine-protein kinase PLK1 (Homo sapiens, UniProt P53350). The experiment is described as follows: Inhibition of human PLK1 at 10 uM using casein as substrate by [gamma-33P]-ATP assay relative to control. In short, it runs like this:
as §1

For experiment [12], the target named is Macrophage-stimulating protein receptor (Homo sapiens) (UniProt Q04912). Nature of the experiment: Inhibition of human RON at 10 uM using KKSRGDYMTMQIG as substrate by [gamma-33P]-ATP assay relative to control. The procedure, abridged:
as §1

Experiment [13] addresses Casein kinase I isoform epsilon (Homo sapiens) (UniProt P49674). The experiment is described as follows: Inhibition of human CK1 epsilon at 10 uM using KRRRAL[pS]VASLPGL as substrate by [gamma-33P]-ATP assay relative to control. In short, it runs like this:
as §2

In experiment [14] the target is Receptor-type tyrosine-protein kinase FLT3 (Homo sapiens, UniProt P36888). The experiment is described as follows: Inhibition of human FLT3 using EAIYAAPFAKKK as substrate by [gamma-33P]-ATP assay.
For experiment [15], the target named is Tyrosine-protein kinase receptor UFO (Homo sapiens) (UniProt P30530). The experiment is described as follows: Inhibition of human AXL at 10 uM using EAIYAAPFAKKK as substrate by [gamma-33P]-ATP assay relative to control. The procedure, abridged:
as §2

Experiment [16] concerns the target Inhibitor of nuclear factor kappa-B kinase subunit alpha (Homo sapiens) (UniProt O15111). The experiment is described as follows: Inhibition of human IKKalpha at 10 uM using KKKKERLLDDRHDSGLDSMKDEE as substrate by [gamma-33P]-ATP assay relative to control. In short, it runs like this: as §2

For orientation: inhibition means the change of the read-out against control, counted positive when it falls. For orientation: GI50 means the concentration giving 50% growth inhibition. Read a low GI50 as more potent growth inhibition. The term IC50 denotes the concentration that gives 50% inhibition. A higher IC50 goes with weaker potency in that assay.

Macrophage-stimulating protein receptor (Homo sapiens), sequence (Q04912 25-304 limits assumed): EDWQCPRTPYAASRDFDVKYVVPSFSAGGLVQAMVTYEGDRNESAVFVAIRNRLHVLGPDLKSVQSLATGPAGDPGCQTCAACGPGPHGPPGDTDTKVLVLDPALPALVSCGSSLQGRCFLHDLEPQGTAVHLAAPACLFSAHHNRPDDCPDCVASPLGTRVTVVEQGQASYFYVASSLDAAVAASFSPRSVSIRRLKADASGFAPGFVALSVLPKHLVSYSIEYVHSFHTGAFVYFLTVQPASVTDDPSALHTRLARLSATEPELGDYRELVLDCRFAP
Macrophage-stimulating protein receptor (Homo sapiens), sequence (Q04912 310-1400 limits assumed): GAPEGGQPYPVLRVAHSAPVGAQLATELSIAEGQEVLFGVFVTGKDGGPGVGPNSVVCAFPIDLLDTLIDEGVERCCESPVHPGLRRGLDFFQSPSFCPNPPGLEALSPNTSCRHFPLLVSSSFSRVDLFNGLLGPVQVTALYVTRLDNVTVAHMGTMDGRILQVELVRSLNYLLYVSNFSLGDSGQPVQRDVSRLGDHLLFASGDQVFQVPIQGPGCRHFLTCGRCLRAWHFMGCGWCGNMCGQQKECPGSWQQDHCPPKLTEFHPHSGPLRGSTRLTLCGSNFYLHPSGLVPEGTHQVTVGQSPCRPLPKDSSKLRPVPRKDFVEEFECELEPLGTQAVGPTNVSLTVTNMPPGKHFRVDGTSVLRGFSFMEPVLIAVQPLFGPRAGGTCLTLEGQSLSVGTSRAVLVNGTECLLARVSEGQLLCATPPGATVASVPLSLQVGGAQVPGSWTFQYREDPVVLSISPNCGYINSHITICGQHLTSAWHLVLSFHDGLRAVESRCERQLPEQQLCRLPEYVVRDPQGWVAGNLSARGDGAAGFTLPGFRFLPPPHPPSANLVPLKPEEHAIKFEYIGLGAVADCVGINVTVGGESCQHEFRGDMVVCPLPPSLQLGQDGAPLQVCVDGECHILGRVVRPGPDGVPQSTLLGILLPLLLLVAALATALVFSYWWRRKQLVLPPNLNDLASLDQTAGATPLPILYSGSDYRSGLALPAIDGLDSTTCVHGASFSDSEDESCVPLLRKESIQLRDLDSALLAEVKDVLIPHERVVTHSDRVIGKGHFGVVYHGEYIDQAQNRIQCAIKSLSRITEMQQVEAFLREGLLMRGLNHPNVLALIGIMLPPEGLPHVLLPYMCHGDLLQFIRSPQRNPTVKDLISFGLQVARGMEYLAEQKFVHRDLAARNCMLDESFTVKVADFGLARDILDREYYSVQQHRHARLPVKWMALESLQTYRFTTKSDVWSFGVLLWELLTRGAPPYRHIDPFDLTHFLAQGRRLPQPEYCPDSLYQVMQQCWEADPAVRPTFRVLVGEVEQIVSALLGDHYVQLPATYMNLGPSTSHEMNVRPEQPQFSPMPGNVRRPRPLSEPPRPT
Serine/threonine-protein kinase Chk1 (Homo sapiens), sequence (O14757 whole entry): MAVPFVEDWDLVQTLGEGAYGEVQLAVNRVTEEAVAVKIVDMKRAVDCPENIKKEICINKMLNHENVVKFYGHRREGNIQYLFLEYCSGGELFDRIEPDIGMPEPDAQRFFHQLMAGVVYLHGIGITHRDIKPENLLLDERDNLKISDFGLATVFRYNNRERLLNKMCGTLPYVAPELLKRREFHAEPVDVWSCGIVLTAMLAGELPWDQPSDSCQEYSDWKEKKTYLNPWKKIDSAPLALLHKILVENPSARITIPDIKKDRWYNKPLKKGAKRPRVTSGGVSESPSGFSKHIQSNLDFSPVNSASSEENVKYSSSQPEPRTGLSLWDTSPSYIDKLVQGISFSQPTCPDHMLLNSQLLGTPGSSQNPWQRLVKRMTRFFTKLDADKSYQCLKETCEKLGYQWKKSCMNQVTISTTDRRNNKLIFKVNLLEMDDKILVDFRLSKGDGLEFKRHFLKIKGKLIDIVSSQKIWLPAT
Tyrosine-protein kinase receptor UFO (Homo sapiens), sequence (P30530 whole entry): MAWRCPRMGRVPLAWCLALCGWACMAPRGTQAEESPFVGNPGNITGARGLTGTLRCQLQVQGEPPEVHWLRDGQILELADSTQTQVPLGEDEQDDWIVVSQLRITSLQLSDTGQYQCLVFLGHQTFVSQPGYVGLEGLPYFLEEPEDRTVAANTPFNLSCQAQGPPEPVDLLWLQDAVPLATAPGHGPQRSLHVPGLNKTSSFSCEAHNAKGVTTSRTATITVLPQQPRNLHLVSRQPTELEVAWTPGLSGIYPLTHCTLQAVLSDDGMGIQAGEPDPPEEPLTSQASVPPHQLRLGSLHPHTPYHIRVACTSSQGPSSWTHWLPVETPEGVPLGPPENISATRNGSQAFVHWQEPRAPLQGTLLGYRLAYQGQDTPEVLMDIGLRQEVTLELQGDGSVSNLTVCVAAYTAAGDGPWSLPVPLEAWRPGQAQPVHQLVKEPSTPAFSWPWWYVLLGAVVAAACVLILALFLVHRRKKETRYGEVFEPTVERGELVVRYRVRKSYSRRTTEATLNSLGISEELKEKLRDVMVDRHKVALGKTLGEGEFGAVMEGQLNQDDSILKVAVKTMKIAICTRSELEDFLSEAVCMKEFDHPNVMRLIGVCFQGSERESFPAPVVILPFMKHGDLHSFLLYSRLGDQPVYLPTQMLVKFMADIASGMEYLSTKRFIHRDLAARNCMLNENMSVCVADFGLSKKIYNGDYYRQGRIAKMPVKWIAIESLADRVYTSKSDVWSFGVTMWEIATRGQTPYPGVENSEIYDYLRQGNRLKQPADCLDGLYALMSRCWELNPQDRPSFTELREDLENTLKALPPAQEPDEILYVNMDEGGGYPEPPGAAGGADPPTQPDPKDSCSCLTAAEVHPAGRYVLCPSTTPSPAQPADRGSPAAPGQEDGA
Tyrosine-protein kinase ABL1 (Homo sapiens), sequence (P00519 whole entry): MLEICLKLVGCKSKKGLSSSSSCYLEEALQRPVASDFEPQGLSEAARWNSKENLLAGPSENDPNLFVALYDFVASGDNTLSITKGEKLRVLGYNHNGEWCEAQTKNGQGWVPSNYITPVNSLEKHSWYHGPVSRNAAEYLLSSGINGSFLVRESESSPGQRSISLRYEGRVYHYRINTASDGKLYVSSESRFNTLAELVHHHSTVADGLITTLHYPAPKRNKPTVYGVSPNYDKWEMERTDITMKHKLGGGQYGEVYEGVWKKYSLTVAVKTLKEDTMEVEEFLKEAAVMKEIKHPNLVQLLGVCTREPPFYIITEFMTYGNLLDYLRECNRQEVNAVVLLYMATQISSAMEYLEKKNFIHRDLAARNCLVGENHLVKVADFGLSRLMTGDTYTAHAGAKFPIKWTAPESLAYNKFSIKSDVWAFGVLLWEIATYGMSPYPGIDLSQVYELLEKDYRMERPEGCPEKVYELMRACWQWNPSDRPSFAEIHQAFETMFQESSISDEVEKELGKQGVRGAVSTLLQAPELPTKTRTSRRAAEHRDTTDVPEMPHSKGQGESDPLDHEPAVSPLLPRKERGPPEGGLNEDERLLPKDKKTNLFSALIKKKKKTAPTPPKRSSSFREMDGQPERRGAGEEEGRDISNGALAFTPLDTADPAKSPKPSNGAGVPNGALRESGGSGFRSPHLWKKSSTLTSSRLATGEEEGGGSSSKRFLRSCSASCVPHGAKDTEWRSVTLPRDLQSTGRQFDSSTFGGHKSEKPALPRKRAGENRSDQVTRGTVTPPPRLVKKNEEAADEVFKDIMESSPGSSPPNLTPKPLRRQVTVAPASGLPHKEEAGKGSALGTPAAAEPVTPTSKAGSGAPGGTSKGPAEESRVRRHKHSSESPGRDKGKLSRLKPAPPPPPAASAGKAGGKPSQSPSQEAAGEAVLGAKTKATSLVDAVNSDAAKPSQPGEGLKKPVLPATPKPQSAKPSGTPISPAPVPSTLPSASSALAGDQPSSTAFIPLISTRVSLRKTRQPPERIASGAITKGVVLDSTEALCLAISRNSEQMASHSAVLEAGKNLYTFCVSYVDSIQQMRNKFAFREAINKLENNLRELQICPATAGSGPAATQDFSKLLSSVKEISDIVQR
Activated CDC42 kinase 1 (Homo sapiens), sequence (Q07912 whole entry, looked up): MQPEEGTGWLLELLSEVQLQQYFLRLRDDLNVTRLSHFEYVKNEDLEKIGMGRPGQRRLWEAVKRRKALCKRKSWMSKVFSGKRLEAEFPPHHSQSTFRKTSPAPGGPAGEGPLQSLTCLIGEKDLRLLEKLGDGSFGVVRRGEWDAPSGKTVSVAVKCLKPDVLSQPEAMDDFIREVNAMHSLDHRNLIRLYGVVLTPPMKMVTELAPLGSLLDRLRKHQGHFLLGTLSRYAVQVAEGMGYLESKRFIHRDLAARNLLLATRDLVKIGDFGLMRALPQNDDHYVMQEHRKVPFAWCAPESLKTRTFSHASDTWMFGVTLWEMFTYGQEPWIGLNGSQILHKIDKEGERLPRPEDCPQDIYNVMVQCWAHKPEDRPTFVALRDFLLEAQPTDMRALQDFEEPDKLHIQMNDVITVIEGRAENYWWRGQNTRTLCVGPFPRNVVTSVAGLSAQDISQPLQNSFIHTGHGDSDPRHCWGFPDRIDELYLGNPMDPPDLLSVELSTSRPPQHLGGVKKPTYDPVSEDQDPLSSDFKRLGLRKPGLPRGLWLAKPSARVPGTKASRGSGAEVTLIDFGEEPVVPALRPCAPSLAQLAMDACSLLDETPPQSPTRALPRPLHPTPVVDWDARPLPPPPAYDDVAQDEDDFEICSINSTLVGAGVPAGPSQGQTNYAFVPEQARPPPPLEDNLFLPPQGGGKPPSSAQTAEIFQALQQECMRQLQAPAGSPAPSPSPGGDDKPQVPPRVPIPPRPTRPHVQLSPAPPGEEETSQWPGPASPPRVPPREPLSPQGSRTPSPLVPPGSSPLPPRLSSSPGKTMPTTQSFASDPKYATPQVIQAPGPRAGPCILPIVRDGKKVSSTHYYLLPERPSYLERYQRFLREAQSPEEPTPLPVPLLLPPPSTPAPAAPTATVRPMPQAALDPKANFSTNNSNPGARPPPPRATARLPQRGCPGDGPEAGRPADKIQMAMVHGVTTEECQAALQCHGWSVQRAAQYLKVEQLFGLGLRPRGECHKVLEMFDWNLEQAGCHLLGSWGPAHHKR

For the compound `CC(=O)N1CCN(c2ccc(Nc3ncc(C(F)(F)F)c(N4Cc5cccc(N(C)S(C)(=O)=O)c5C4)n3)cc2)CC1`, the inhibition was 65.4% in [1]; 37.2% in experiment [2]; 83.8% in [3]; 95.3% in [4]; 13.1% in experiment [5]; 91.1% in experiment [6]. In addition, the inhibition in [7] was 63.1%; in experiment [9], 90.6%; in experiment [10], 71.3%; in experiment [11], 95.2%; in experiment [12], 40.1%; in experiment [13], -2.5%. Moreover, the inhibition in experiment [15] was found to be 92.1%; in experiment [16], 14.1%. The GI50 with OVCAR-3 worked out at 970 nM; in the experiment with HepG2, 1400 nM. Further, the concentration for half-maximal inhibition (IC50) in experiment [8] was 50 nM; in experiment [14], 4.6 nM.
